System: Fibroblast
Assay: Multiplex assay against human fibroblast
Format: toxicity, cell-based
Summary of the method: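 Hoechst33342, BioTracker Green Microtubule Cytoskeleton Dye, MitoTracker Red and Annexin V Alexa Fluor 680 were added to live cells at seeding, and imaging on a CQ1 microscope at 37°C and 5% CO2 followed compound addition. Gating by CellPathfinder machine learning separated cells into Hoechst high-intensity objects or normal cells, then normal cells into healthy, pyknosed or fragmented nuclei, then pyknosed cells into mitotic or apoptotic. Per cents of healthy-nucleus cells are reported for the tubulin, mitochondrial-mass and membrane-permeability phenotypes.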

[1] = 12 h, 1 µM, compound concentration 1 uM, replicate 1
[2] = 12 h, 1 µM, compound concentration 1 uM, replicate 2
[3] = 12 h, 10 µM, compound concentration 10 uM, replicate 1
[4] = 12 h, 10 µM, compound concentration 10 uM, replicate 2
[5] = 24 h, 1 µM, compound concentration 1 uM, replicate 1
[6] = 24 h, 1 µM, compound concentration 1 uM, replicate 2
[7] = 24 h, 10 µM, compound concentration 10 uM, replicate 1
[8] = 24 h, 10 µM, compound concentration 10 uM, replicate 2
[9] = 48 h, 1 µM, compound concentration 1 uM, replicate 1
[10] = 48 h, 1 µM, compound concentration 1 uM, replicate 2
[11] = 48 h, 10 µM, compound concentration 10 uM, replicate 1
[12] = 48 h, 10 µM, compound concentration 10 uM, replicate 2

Cc1cc(NC(=O)NCCN2CCC(O)(Cc3ccccc3)CC2)c2ccccc2n1 [PALOSURAN]
Population Apoptotic (%) [1]: 37%
Population Fragmented Nuclei (%) [1]: 10%
Population Healthy Nuclei (%) [1]: 77%
Population Hoechst High Intensity Objects (%) [1]: 2%
Population Membrane Permeable-Phenotype (%) [1]: 3%
Population Mitochondria Different-Phenotype (%) [1]: 1%
Population Mitotic Cells (%) [1]: 62%
Population Normal (%) [1]: 97%
Population Pyknosed Nuclei (%) [1]: 12%
Population Tubulin-Different-Phenotype (%) [1]: 19%
Total Cell Count [1]: 133
Population Apoptotic (%) [2]: 40%
Population Fragmented Nuclei (%) [2]: 26%
Population Healthy Nuclei (%) [2]: 44%
Population Hoechst High Intensity Objects (%) [2]: 9%
Population Membrane Permeable-Phenotype (%) [2]: 1%
Population Mitochondria Different-Phenotype (%) [2]: 13%
Population Mitotic Cells (%) [2]: 59%
Population Normal (%) [2]: 90%
Population Pyknosed Nuclei (%) [2]: 28%
Population Tubulin-Different-Phenotype (%) [2]: 46%
Total Cell Count [2]: 143
Population Apoptotic (%) [3]: 40%
Population Fragmented Nuclei (%) [3]: 14%
Population Healthy Nuclei (%) [3]: 69%
Population Hoechst High Intensity Objects (%) [3]: 1%
Population Membrane Permeable-Phenotype (%) [3]: 0%
Population Mitochondria Different-Phenotype (%) [3]: 13%
Population Mitotic Cells (%) [3]: 59%
Population Normal (%) [3]: 98%
Population Pyknosed Nuclei (%) [3]: 15%
Population Tubulin-Different-Phenotype (%) [3]: 37%
Total Cell Count [3]: 178
Population Apoptotic (%) [4]: 41%
Population Fragmented Nuclei (%) [4]: 28%
Population Healthy Nuclei (%) [4]: 49%
Population Hoechst High Intensity Objects (%) [4]: 6%
Population Membrane Permeable-Phenotype (%) [4]: 3%
Population Mitochondria Different-Phenotype (%) [4]: 3%
Population Mitotic Cells (%) [4]: 58%
Population Normal (%) [4]: 93%
Population Pyknosed Nuclei (%) [4]: 22%
Population Tubulin-Different-Phenotype (%) [4]: 51%
Total Cell Count [4]: 113
Population Apoptotic (%) [5]: 53%
Population Fragmented Nuclei (%) [5]: 15%
Population Healthy Nuclei (%) [5]: 73%
Population Hoechst High Intensity Objects (%) [5]: 2%
Population Membrane Permeable-Phenotype (%) [5]: 1%
Population Mitochondria Different-Phenotype (%) [5]: 0%
Population Mitotic Cells (%) [5]: 46%
Population Normal (%) [5]: 97%
Population Pyknosed Nuclei (%) [5]: 10%
Population Tubulin-Different-Phenotype (%) [5]: 17%
Total Cell Count [5]: 129
Population Apoptotic (%) [6]: 40%
Population Fragmented Nuclei (%) [6]: 27%
Population Healthy Nuclei (%) [6]: 50%
Population Hoechst High Intensity Objects (%) [6]: 6%
Population Membrane Permeable-Phenotype (%) [6]: 14%
Population Mitochondria Different-Phenotype (%) [6]: 21%
Population Mitotic Cells (%) [6]: 60%
Population Normal (%) [6]: 93%
Population Pyknosed Nuclei (%) [6]: 22%
Population Tubulin-Different-Phenotype (%) [6]: 62%
Total Cell Count [6]: 119
Population Apoptotic (%) [7]: 42%
Population Fragmented Nuclei (%) [7]: 14%
Population Healthy Nuclei (%) [7]: 77%
Population Hoechst High Intensity Objects (%) [7]: 1%
Population Membrane Permeable-Phenotype (%) [7]: 0%
Population Mitochondria Different-Phenotype (%) [7]: 8%
Population Mitotic Cells (%) [7]: 57%
Population Normal (%) [7]: 98%
Population Pyknosed Nuclei (%) [7]: 8%
Population Tubulin-Different-Phenotype (%) [7]: 37%
Total Cell Count [7]: 178
Population Apoptotic (%) [8]: 60%
Population Fragmented Nuclei (%) [8]: 30%
Population Healthy Nuclei (%) [8]: 47%
Population Hoechst High Intensity Objects (%) [8]: 3%
Population Membrane Permeable-Phenotype (%) [8]: 3%
Population Mitochondria Different-Phenotype (%) [8]: 1%
Population Mitotic Cells (%) [8]: 40%
Population Normal (%) [8]: 96%
Population Pyknosed Nuclei (%) [8]: 22%
Population Tubulin-Different-Phenotype (%) [8]: 48%
Total Cell Count [8]: 117
Population Apoptotic (%) [9]: 50%
Population Fragmented Nuclei (%) [9]: 16%
Population Healthy Nuclei (%) [9]: 72%
Population Hoechst High Intensity Objects (%) [9]: 3%
Population Membrane Permeable-Phenotype (%) [9]: 0%
Population Mitochondria Different-Phenotype (%) [9]: 2%
Population Mitotic Cells (%) [9]: 50%
Population Normal (%) [9]: 96%
Population Pyknosed Nuclei (%) [9]: 11%
Population Tubulin-Different-Phenotype (%) [9]: 15%
Total Cell Count [9]: 126
Population Apoptotic (%) [10]: 61%
Population Fragmented Nuclei (%) [10]: 42%
Population Healthy Nuclei (%) [10]: 44%
Population Hoechst High Intensity Objects (%) [10]: 7%
Population Membrane Permeable-Phenotype (%) [10]: 14%
Population Mitochondria Different-Phenotype (%) [10]: 14%
Population Mitotic Cells (%) [10]: 38%
Population Normal (%) [10]: 92%
Population Pyknosed Nuclei (%) [10]: 13%
Population Tubulin-Different-Phenotype (%) [10]: 61%
Total Cell Count [10]: 149
Population Apoptotic (%) [11]: 55%
Population Fragmented Nuclei (%) [11]: 19%
Population Healthy Nuclei (%) [11]: 69%
Population Hoechst High Intensity Objects (%) [11]: 5%
Population Membrane Permeable-Phenotype (%) [11]: 0%
Population Mitochondria Different-Phenotype (%) [11]: 10%
Population Mitotic Cells (%) [11]: 44%
Population Normal (%) [11]: 94%
Population Pyknosed Nuclei (%) [11]: 10%
Population Tubulin-Different-Phenotype (%) [11]: 36%
Total Cell Count [11]: 186
Population Apoptotic (%) [12]: 61%
Population Fragmented Nuclei (%) [12]: 38%
Population Healthy Nuclei (%) [12]: 44%
Population Hoechst High Intensity Objects (%) [12]: 2%
Population Membrane Permeable-Phenotype (%) [12]: 2%
Population Mitochondria Different-Phenotype (%) [12]: 6%
Population Mitotic Cells (%) [12]: 38%
Population Normal (%) [12]: 97%
Population Pyknosed Nuclei (%) [12]: 16%
Population Tubulin-Different-Phenotype (%) [12]: 61%
Total Cell Count [12]: 112
